How the values were obtained:
L6 = assay: Cytotoxicity against rat L6 cells assessed as growth inhibition after 72 hrs by fluorometric analysis; type: cell-based; conditions: L6, 72 h
Method in brief: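 Mammalian L6 cell growth inhibition; IC50 taken as the average of at least two independent assays, each run in duplicate.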

[1] = Selectivity index, ratio of IC50 for rat L6 cells to IC50 for chloroquine/pyrimethamine-resistant Plasmodium falciparum K1; type: toxicity, cell-based; conditions: rat L6 cells (cytotoxicity) versus Plasmodium falciparum K1, read-out: Ratio IC50
Method in brief: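 Ratio of the rat L6 cell growth-inhibition IC50 to the P. falciparum K1 IC50, calculated per WHO/TDR guidelines. Each cell IC50 is the average of at least two independent assays run in duplicate.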

Plasmodium falciparum [2] = assay: Antiplasmodial activity against chloroquine/pyrimethamine-resistant Plasmodium falciparum K1 assessed as growth inhibition after […] by [3H]-hypoxanthine incorporation assay; type: functional, organism-based
Method in brief: (§1)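 Tested against the chloroquine- and pyrimethamine-resistant K1 strain, with chloroquine as the standard drug. Growth was read by [3H]hypoxanthine incorporation. IC50 was taken from graphically plotted dose–response curves and averaged over at least two independent assays run in duplicate.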

[3] = Inhibition of recombinant Plasmodium falciparum FabI using crotonoyl-CoA as substrate assessed as consumption of NADH after 10 mins
Method in brief: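 Recombinant PfFabI inhibition was followed spectrophotometrically. IC50 is the concentration giving 50% inhibition, reported as the mean of three independent experiments.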

Fatty acid synthase = molecular target: T1, Fatty acid synthase (Plasmodium falciparum, UniProt Q965D7); assay: Inhibition of recombinant Plasmodium falciparum FabZ using crotonoyl-CoA as substrate after 10 mins
T1 sequence (Q965D7 whole entry): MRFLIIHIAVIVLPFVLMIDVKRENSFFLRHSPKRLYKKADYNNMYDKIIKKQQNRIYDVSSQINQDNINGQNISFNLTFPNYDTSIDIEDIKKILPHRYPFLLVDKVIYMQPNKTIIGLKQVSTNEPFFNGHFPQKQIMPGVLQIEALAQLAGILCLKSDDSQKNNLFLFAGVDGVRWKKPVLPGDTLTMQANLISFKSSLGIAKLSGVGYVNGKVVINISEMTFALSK
Method in brief: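 Recombinant enzymes PfFabG and PfFabZ were used. IC50 is the concentration giving 50% inhibition, reported as the mean of three independent experiments.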

[4] = molecular target: T2, 3-oxoacyl-(Acyl-carrier protein) reductase (Plasmodium falciparum (isolate 3D7), UniProt Q8I2S7); assay: Inhibition of recombinant Plasmodium falciparum 3D7 FabG using acetoacetyl-CoA as substrate after 10 mins in presence of NADPH
T2 sequence (Q8I2S7 whole entry): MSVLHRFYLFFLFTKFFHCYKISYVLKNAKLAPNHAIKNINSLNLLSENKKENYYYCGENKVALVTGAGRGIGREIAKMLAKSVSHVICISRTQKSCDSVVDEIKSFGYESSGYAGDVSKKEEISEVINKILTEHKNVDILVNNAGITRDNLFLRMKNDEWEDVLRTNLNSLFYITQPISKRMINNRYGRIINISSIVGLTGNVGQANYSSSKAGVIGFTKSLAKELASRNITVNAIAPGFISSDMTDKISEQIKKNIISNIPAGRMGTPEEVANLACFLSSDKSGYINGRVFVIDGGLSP

Plasmodium falciparum [5] = assay: Antiplasmodial activity against asexual blood stage form of Plasmodium falciparum assessed as growth inhibition after 72 hrs by [3H]-hypoxanthine incorporation assay; type: functional, organism-based; method in brief: as §1
[6] = Inhibition of Plasmodium falciparum FabI using crotonoyl-CoA as substrate by UV-Vis spectrophotometric analysis in presence of NADH
Method in brief: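 Recombinant PfFabI enzyme, spectrophotometric read-out; IC50 (concentration giving 50% inhibition) reported as the mean of three independent experiments.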

| SMILES | IC50 (L6) | selectivity ratio [1] | IC50 (Plasmodium falciparum [2]) | IC50 [3] | IC50 (Fatty acid synthase) | IC50 [4] | IC50 (Plasmodium falciparum [5]) | IC50 [6] |
| --- | --- | --- | --- | --- | --- | --- | --- | --- |
| O=c1ccc2cc(Oc3ccc(Cl)cc3O)ccc2o1 | 96.2 µM | 9 | 10.7 µM | 0.63 µM | – | – | – | – |
| Cc1cc(=O)oc2ccc(Oc3ccc(Cl)cc3O)cc12 | 35.5 µM | 2.2 | 15.6 µM | 14.2 µM | – | – | – | – |
| CCc1cc(=O)oc2ccc(Oc3ccc(Cl)cc3O)cc12 | 142 µM | 25.6 | 5.6 µM | 11 µM | – | – | – | – |
| O=c1ccc2ccc(Oc3ccc(Cl)cc3O)cc2o1 | 188 µM | 20.1 | 9.3 µM | 2.7 µM | – | – | – | – |
| Cc1cc(=O)oc2cc(Oc3ccc(Cl)cc3O)ccc12 | 85.9 µM | 9 | 9.5 µM | 0.25 µM | > 100 µM | > 100 µM | – | – |
| CCc1cc(=O)oc2cc(Oc3ccc(Cl)cc3O)ccc12 | 84.8 µM | 14.9 | 5.7 µM | 0.27 µM | > 100 µM | > 100 µM | – | – |
| O=c1oc2ccccc2cc1Oc1ccc(Cl)cc1O | 108 µM | 7.2 | 15 µM | 5.5 µM | > 100 µM | > 100 µM | – | – |
| O=c1oc2ccc(O)cc2cc1Oc1ccc(Cl)cc1O | 134 µM | – | > 15 µM | 14 µM | > 100 µM | > 100 µM | – | – |
| O=c1oc2cc(O)ccc2cc1Oc1ccc(Cl)cc1O | 144 µM | – | > 15 µM | 6 µM | 16.3 µM | 99 µM | – | – |
| O=c1oc2cc(O)cc(O)c2cc1Oc1ccc(Cl)cc1O | 128 µM | – | > 15 µM | 44 µM | 90 µM | > 100 µM | – | – |
| Cc1c(Oc2ccc(Cl)cc2O)c(=O)oc2ccccc12 | 51.5 µM | – | > 15 µM | 12 µM | 13 µM | > 100 µM | – | – |
| Cc1c(Oc2ccc(Cl)cc2O)c(=O)oc2cc(O)ccc12 | 96.3 µM | – | > 15 µM | 15 µM | 28 µM | > 100 µM | – | – |
| O=c1oc2cc(O)ccc2cc1-c1ccc(Oc2ccc(Cl)cc2O)cc1 | 41 µM | 5.1 | 8 µM | 0.45 µM | 10 µM | > 100 µM | – | – |
| O=C(O[C@@H]1Cc2c(O)cc(O)cc2O[C@@H]1c1cc(O)c(O)c(O)c1)c1cc(O)c(O)c(O)c1 [EPIGALOCATECHIN GALLATE] | – | – | – | – | 0.03 µM | – | – | – |
| COc1cc([C@@H]2c3cc4c(cc3[C@H](O)[C@H]3COC(=O)[C@H]23)OCO4)cc(OC)c1OC [PODOFILOX] | 0.006 µM | – | – | – | – | – | – | – |
| Oc1cc(Cl)ccc1Oc1ccc(Cl)cc1Cl [TRICLOSAN] | – | – | 1.51 µM | 0.05 µM | – | – | 1 µM | 0.05 µM |
